Data set [1] deals with Japanese encephalitis virus. The data set can be described thus: Antiviral activity against Japanese encephalitis virus GP78 infected BALB/c mouse assessed as inhibition of viral proteins in mouse brain at 25 mg/kg, ip twice daily after 8 to 9 days by immunoblot. The class given is functional, organism-based. More on the design: dose 25 mg/kg.
Data set [2] relates to BV-2. The data set can be described thus: Antiinflammatory activity in Japanese encephalitis virus GP78 infected mouse BV2 cells assessed as decrease in virus-induced TNFalpha levels at 25 uM after 18 hrs by Western blot relative to control. The class given is functional. (Immunoblotting shows a protein as a band on a membrane.)
The subject of data set [3] is Mus musculus. Description: Antiinflammatory activity in Japanese encephalitis virus GP78 infected BALB/c mouse assessed as decrease in virus-induced IL12 levels at 25 mg/kg, ip twice daily after 8 to 9 days relative to control. The class given is functional. The following applies: route intraperitoneal. Summed up:
(§1)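 BALB/c mice (4–5 weeks, either sex; 15 per group) were dosed with RA in PBS at 25 mg/kg i.p. twice daily, from day 1 after infection until the first untreated infected mouse died. IL-12, TNF-α, IFN-γ, MCP-1 and IL-6 in brain tissue lysates were quantified with a mouse cytometric bead array. Statistics used one-way ANOVA with Bonferroni post hoc comparisons.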

Data set [4] concerns BV-2. Description: Antiinflammatory activity in Japanese encephalitis virus GP78 infected mouse BV2 cells assessed as decrease in virus-induced IL12 levels at 25 uM after 18 hrs by Western blot relative to control. The format is functional.
Data set [5] has as its system Mus musculus. Description: Antiinflammatory activity in Japanese encephalitis virus GP78 infected BALB/c mouse assessed as decrease in virus-induced IFN-gamma levels at 25 mg/kg, ip twice daily after 8 to 9 days relative to control. The format is functional. The following applies: route intraperitoneal. Summed up: as §1
Data set [6] concerns Mus musculus. The data set can be described thus: Antiinflammatory activity in Japanese encephalitis virus GP78 infected BALB/c mouse assessed as decrease in Cox2 levels at 25 mg/kg, ip twice daily after 8 to 9 days relative to control. The format is functional, organism-based. Also on record: dose 25 mg/kg. Summed up: (§2)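 BALB/c mice (4–5 weeks, either sex; 15 per group) received RA dissolved in PBS at 25 mg/kg i.p. twice daily. Dosing began one day after infection and continued until the first untreated infected mouse died. Brain protein (10 μg) was Western blotted with pNF-κB, IκB-α and Cox-2 antibodies (1:1,000), using β-tubulin as loading reference and HRP chemiluminescence detection. Groups were compared by one-way ANOVA with Bonferroni post hoc tests.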

In data set [7] the test system is Mus musculus. The data set can be described thus: Toxicity in BALB/c mouse assessed as behavioral activity at 25 mg/kg, ip twice daily. The following applies: in vivo. More on the design: dose 25 mg/kg, route intraperitoneal. The class given is organism-based. The procedure, abridged:
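Uninfected BALB/c mice (4–5 weeks, either sex; 15 per group) received RA alone, dissolved in PBS, at 25 mg/kg i.p. twice daily. Behavior was observed and compared with a PBS-injected control group.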

Data set [8] has as its system Mus musculus. Description: Antiinflammatory activity in Japanese encephalitis virus GP78 infected BALB/c mouse assessed as decrease in phosphorylated NF-kappaB levels at 25 mg/kg, ip twice daily after 8 to 9 days relative to control. The format is functional, organism-based. Also on record: dose 25 mg/kg. Summed up:
as §2

The test system of data set [9] is Japanese encephalitis virus. Description: Antiviral activity against Japanese encephalitis virus GP78 infected BALB/c mouse assessed as reduction in mortality rate at 25 mg/kg, ip twice daily administered 1 day post viral-challenge. The format is functional. The following applies: route intraperitoneal. More on the design: scale not given: the % may be the effect or the level left. The procedure, abridged:
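Survival was followed in infected BALB/c mice (4–5 weeks, either sex; 15 per group). Animals received RA in PBS at 25 mg/kg i.p. twice daily, from day 1 post-infection until the first untreated infected animal died. Symptoms (limb paralysis, tremor, piloerection, stiffening) were recorded alongside deaths.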

For data set [10], the system named is BV-2. Description: Antiinflammatory activity in Japanese encephalitis virus GP78 infected mouse BV2 cells assessed as decrease in virus-induced MCP1 levels at 25 uM after 18 hrs by Western blot relative to control. The format is functional.
The subject of data set [11] is Japanese encephalitis virus. The data set can be described thus: Antiviral activity against Japanese encephalitis virus GP78 infected BALB/c mouse assessed as inhibition of viral mRNA transcript in mouse brain at 25 mg/kg, ip twice daily after 8 to 9 days. The class given is functional, organism-based. Also on record: dose 25 mg/kg.
For data set [12], the system named is Mus musculus. Description: Antiinflammatory activity in Japanese encephalitis virus GP78 infected BALB/c mouse assessed as increase in IkappaB-alpha levels at 25 mg/kg, ip twice daily after 8 to 9 days relative to control. Also on record: dose 25 mg/kg. The format is functional, organism-based. The procedure, abridged: as §2
The subject of data set [13] is Mus musculus. The data set can be described thus: Antiinflammatory activity in Japanese encephalitis virus GP78 infected BALB/c mouse assessed as decrease in virus-induced MCP1 levels at 25 mg/kg, ip twice daily after 8 to 9 days relative to control. The class given is functional. The following applies: route intraperitoneal. The procedure, abridged: as §1
The test system of data set [14] is BV-2. Description: Antiinflammatory activity in Japanese encephalitis virus GP78 infected mouse BV2 cells assessed as decrease in virus-induced IFN-gamma levels at 25 uM after 18 hrs by Western blot relative to control. The format is functional.
The subject of data set [15] is BV-2. The data set can be described thus: Antiinflammatory activity in Japanese encephalitis virus GP78 infected mouse BV2 cells assessed as decrease in virus-induced IL6 levels at 25 uM after 18 hrs by Western blot relative to control. The class given is functional.
Data set [16] deals with Japanese encephalitis virus. The data set can be described thus: Antiviral activity against Japanese encephalitis virus GP78 infected BALB/c mouse assessed as reduction of activated microglia in mouse brain at 25 mg/kg, ip twice daily. The format is functional, organism-based. More on the design: dose 25 mg/kg. Summed up:
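RA was given at 25 mg/kg i.p. twice daily to infected BALB/c mice. Mice were perfused with PBS containing 7 U/ml heparin, then with 2.5% paraformaldehyde. Cryostat brain sections were stained for Iba-1, and star-shaped activated microglia were counted.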

Data set [17] has as its system Mus musculus. Description: Antiinflammatory activity in Japanese encephalitis virus GP78 infected BALB/c mouse assessed as decrease in virus-induced IL6 levels at 25 mg/kg, ip twice daily after 8 to 9 days relative to control. The class given is functional. Particulars: route intraperitoneal. The procedure, abridged: as §1
Data set [18] relates to Mus musculus. Description: Antiinflammatory activity in Japanese encephalitis virus GP78 infected BALB/c mouse assessed as decrease in virus-induced TNFalpha levels at 25 mg/kg, ip twice daily after 8 to 9 days relative to control. The format is functional. Particulars: route intraperitoneal. Summed up:
as §1

Experimental findings from ChEMBL document CHEMBL1143410, “Antiviral and anti-inflammatory effects of rosmarinic acid in an experimental murine model of Japanese encephalitis” (Antimicrob Agents Chemother, 2007) are described below.

Activity calls are given as the source filed them. The calls are words filed in the database; no cut-off is given here.

With `O=C(/C=C/c1ccc(O)c(O)c1)O[C@H](Cc1ccc(O)c(O)c1)C(=O)O` [ROSMARINIC ACID], the result (in [1]; with Mus musculus [6]; in the data set on Mus musculus [8]; in data set [11]; in the data set on Mus musculus [12]; in data set [16]) was Active. The “fold change (FC)” value in the data set on BV-2 [2] is listed as 14; in the data set on Mus musculus [3] it was 5; in the data set with BV-2 [4], 13; with Mus musculus [5], 6; in the data set with BV-2 [10], 25; in the data set with Mus musculus [13], 100. The “fold change (FC)” value was found to be 12 with BV-2 [14], 12.5 with BV-2 [15], 9 with Mus musculus [17] and 18 in the data set on Mus musculus [18]. Moreover, the values for the Activity entry (in the data set with Mus musculus [7]; in [9]) were “Non-toxic” and 20%, respectively.
